In ChEMBL document CHEMBL1124866, “Synthesis and activity of NAcSerAspLysPro analogues on cellular interactions between T-cell and erythrocytes in rosette formation” (1990):
Calls of active or inactive are those of the source. The rule behind the calls is not given here. Square brackets hold non-standard residues; d marks the D form. Peptide text beside a SMILES is read from it. Orn = NCCC[C@H](N)C(=O)O

Columns and labels:
Jurkat [1] = assay: (§1) Activity on rosetting of jurkat T-cells with SRBC at the concentration of 10e-8 M; format: functional, Homo sapiens
Jurkat [2] = assay: Activity on rosetting of jurkat T-cells with SRBC at the concentration of 10e-8 M; Not significant; format: functional, cell-based; conditions: Homo sapiens, at 0.01 µM
Method in brief: (§2)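 Jurkat T lymphoma cells kept in RPMI 1640 with 10% heat-inactivated FCS, washed three times before use; SRBC washed three times. Jurkat cells (2 × 10^6 cells/mL, 2.10⁵ cells) preincubated with peptide in RPMI for 10 min at 4 °C. SRBC (2 × 10^8 cells/mL) added, centrifuged 5 min at 200g, held overnight at 4 °C. Rosettes (three erythrocytes per lymphocyte) counted blind by hemocytometer; three experiments in quadruplicate; % inhibition.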

Jurkat [3] = assay: Activity on rosetting of jurkat T-cells with SRBC at the concentration of 0 M; format: functional, Homo sapiens
Jurkat [4] = assay: (§3) Activity on rosetting of jurkat T-cells with SRBC at the concentration of 10e-6 M; format: functional, Homo sapiens
Jurkat [5] = assay: Activity on rosetting of jurkat T-cells with SRBC at the concentration of 10e-11 M; Not significant; format: functional, cell-based; conditions: Homo sapiens, at 10 pM; method in brief: as §2
Jurkat [6] = assay: Activity on rosetting of jurkat T-cells with SRBC at the concentration of 10e-5 M; Not significant; format: functional, cell-based; conditions: Homo sapiens
Jurkat [7] = assay: Activity on rosetting of jurkat T-cells with SRBC at the concentration of 10e-6 M; Not significant; format: functional, cell-based; conditions: Homo sapiens
Jurkat [8] = assay: (§4) Activity on rosetting of jurkat T-cells with SRBC at the concentration of 10e-7 M; format: functional, Homo sapiens
Jurkat [9] = assay: Activity on rosetting of jurkat T-cells with SRBC at the concentration of 10e-9 M; format: functional, Homo sapiens
Jurkat [10] = assay: (§5) Activity on rosetting of jurkat T-cells with SRBC at the concentration of 10e-11 M; format: functional, Homo sapiens
Jurkat [11] = assay: (§6) Activity on rosetting of jurkat T-cells with SRBC at the concentration of 10e-5 M; format: functional, Homo sapiens
Jurkat [12] = assay: Activity on rosetting of jurkat T-cells with SRBC at the concentration of 10e-7 M; Not significant; format: functional, cell-based; conditions: Homo sapiens, at 0.1 µM; method in brief: as §2
Jurkat [13] = assay: (§7) Activity on rosetting of jurkat T-cells with SRBC at the concentration of 10e-4 M; format: functional, Homo sapiens
Jurkat [14] = assay: Activity on rosetting of jurkat T-cells with SRBC at the concentration of 10e-4 M; Not significant; format: functional, cell-based; conditions: Homo sapiens
Jurkat [15] = assay: Activity on rosetting of jurkat T-cells with SRBC at the concentration of 10e-9 M; Not significant; format: functional, cell-based; conditions: Homo sapiens, at 0.001 µM; method in brief: as §2
Jurkat [16] = assay: Activity on rosetting of jurkat T-cells with SRBC at the concentration of 10e-10 M; Not significant; format: functional, cell-based; conditions: Homo sapiens, at 0.0001 µM; method in brief: as §2
Jurkat [17] = assay: (§8) Activity on rosetting of jurkat T-cells with SRBC at the concentration of 10e-10 M; format: functional, Homo sapiens
Jurkat [18] = assay: as §6; format: functional; conditions: Homo sapiens
Jurkat [19] = assay: as §3; format: functional; conditions: Homo sapiens
Jurkat [20] = assay: as §7; format: functional; conditions: Homo sapiens
Jurkat [21] = assay: Activity on rosetting of jurkat T-cells with SRBC at the concentration of 10e-15 M; Not significant; format: functional, cell-based; conditions: Homo sapiens
Jurkat [22] = assay: Activity on rosetting of jurkat T-cells with SRBC at the concentration of 10e-12 M; format: functional, Homo sapiens
Jurkat [23] = assay: Activity on rosetting of jurkat T-cells with SRBC at the concentration of 10e-14 M; Not significant; format: functional, cell-based; conditions: Homo sapiens
Jurkat [24] = assay: Activity on rosetting of jurkat T-cells with SRBC at the concentration of 10e-15 M; format: functional, Homo sapiens
Jurkat [25] = assay: Activity on rosetting of jurkat T-cells with SRBC at the concentration of 10e-13 M; Not significant; format: functional, cell-based; conditions: Homo sapiens
Jurkat [26] = assay: as §5; format: functional; conditions: Homo sapiens
Jurkat [27] = assay: as §1; format: functional; conditions: Homo sapiens
Jurkat [28] = assay: Activity on rosetting of jurkat T-cells with SRBC at the concentration of 10e-12 M; Not significant; format: functional, cell-based; conditions: Homo sapiens
Jurkat [29] = assay: as §8; format: functional; conditions: Homo sapiens
Jurkat [30] = assay: as §4; format: functional; conditions: Homo sapiens
Jurkat [31] = assay: Activity on rosetting of jurkat T-cells with SRBC at the concentration of 10e-14 M; format: functional, Homo sapiens
Jurkat [32] = assay: Activity on rosetting of jurkat T-cells with SRBC at the concentration of 10e-13 M; format: functional, Homo sapiens

SMILES	No. of rosettes/100 Jurkat T cells (Jurkat [1])	inhibition (Jurkat [2])	No. of rosettes/100 Jurkat T cells (Jurkat [3])	No. of rosettes/100 Jurkat T cells (Jurkat [4])	inhibition (Jurkat [5])	inhibition (Jurkat [6])	inhibition (Jurkat [7])	No. of rosettes/100 Jurkat T cells (Jurkat [8])	No. of rosettes/100 Jurkat T cells (Jurkat [9])	No. of rosettes/100 Jurkat T cells (Jurkat [10])	No. of rosettes/100 Jurkat T cells (Jurkat [11])	inhibition (Jurkat [12])	No. of rosettes/100 Jurkat T cells (Jurkat [13])	inhibition (Jurkat [14])	inhibition (Jurkat [15])	inhibition (Jurkat [16])	No. of rosettes/100 Jurkat T cells (Jurkat [17])	other results
CC(=O)N[C@@H](C)C(=O)N[C@@H](CC(=O)O)C(=O)N[C@@H](CCCCN)C(=O)N1CCC[C@H]1C(=O)O (Ac-ADKP-OH)	63	inactive	60	59	inactive	inactive	inactive	59	64	56	57	inactive	54	inactive	inactive	inactive	56	
CC(=O)N[C@@H](CO)C(=O)N[C@@H](CC(=O)O)C(=O)N[C@@H](CCCN)C(=O)N1CCC[C@H]1C(=O)O (Ac-SD[Orn]P-OH)			58	52		inactive	inactive				52		54	inactive				
CC(=O)N[C@@H](CO)C(=O)N[C@@H](CCC(=O)O)C(=O)N[C@@H](CCCCN)C(=O)N1CCC[C@H]1C(=O)O (Ac-SEKP-OH)	42	inactive	47	35	inactive			41	43	45	29	inactive			inactive	inactive	46	inhibition at 10 µM (Jurkat [18]): 37%; inhibition at 1 µM (Jurkat [19]): 25%
CC(=O)N[C@@H](CO)C(=O)N[C@@H](CC(=O)O)C(=O)O (Ac-Ser-Asp-OH)	54	inactive	56	46	inactive			52	51	58	39	inactive	39		inactive	inactive	57	inhibition at 10 µM (Jurkat [18]): 30%; inhibition at 1 µM (Jurkat [19]): 18%; inhibition at 100 µM (Jurkat [20]): 30%
NCCCC[C@H](NC(=O)[C@@H](N)CC(=O)O)C(=O)O (H-Asp-Lys-OH)	58	inactive	56			inactive					56		53	inactive				
NCCCC[C@H](NC(=O)[C@@H](N)CC(=O)O)C(=O)N1CCC[C@H]1C(=O)O (H-Asp-Lys-Pro-OH)			54			inactive					57		55	inactive				
NCCCC[C@H](NC(=O)[C@H](CC(=O)O)NC(=O)[C@@H](N)CO)C(=O)N1CCC[C@H]1C(=O)O (H-SDKP-OH)	56		63	50				54		55	49		47				55	inhibition (Jurkat [21]): inactive; inhibition at 10 µM (Jurkat [18]): 22%; inhibition at 1 µM (Jurkat [19]): 20%; No. of rosettes/100 Jurkat T cells (Jurkat [22]): 59; inhibition (Jurkat [23]): inactive; No. of rosettes/100 Jurkat T cells (Jurkat [24]): 60; inhibition (Jurkat [25]): inactive; inhibition at 10 pM (Jurkat [26]): 13%; inhibition at 100 µM (Jurkat [20]): 25%; inhibition at 0.01 µM (Jurkat [27]): 11%; inhibition (Jurkat [28]): inactive; inhibition at 0.0001 µM (Jurkat [29]): 13%; inhibition at 0.1 µM (Jurkat [30]): 14%; No. of rosettes/100 Jurkat T cells (Jurkat [31]): 61; No. of rosettes/100 Jurkat T cells (Jurkat [32]): 58
N[C@@H](CO)C(=O)N[C@@H](CC(=O)O)C(=O)O (H-Ser-Asp-OH)	55	inactive	51	55		inactive	inactive	58	64		55	inactive	46		inactive			inhibition at 100 µM (Jurkat [20]): 31%
CC(=O)N[C@@H](CO)C(=O)N[C@@H](CC(=O)O)C(=O)N[C@@H](CCCCN)C(=O)N1CCC[C@H]1C(=O)O (stereo in doubt; form 1)					inactive											inactive		
CC(=O)N[C@@H](CO)C(=O)N[C@@H](CC(=O)O)C(=O)N[C@@H](CCCCN)C(=O)N1CCC[C@H]1C(=O)O (stereo in doubt; form 2)		inactive				inactive	inactive					inactive		inactive		inactive		
CC(=O)N[C@@H](CO)C(=O)N[C@@H](CC(=O)O)C(=O)N[C@@H](CCCCN)C(=O)N1CCC[C@H]1C(=O)O (stereo in doubt; form 2) [GORALATIDE]	83		82	76				83			78		80				83	
